# From PubChem BioAssay
# Hits are enriched below; roughly 0.79% of the tested compounds scored in any of these assays.
# mIAP block = inhibitors of mouse IAP, primary screen, biochemical, luminescence, uHTS. intestinal alkaline phosphatase [Mus musculus]. purified mouse IAP, CDP-Star luminescence, 30 min. inhibition, % at 10 µM. 0.2% of 330,000 active. AID 2806, 2010;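 active = inhibition of at least 40% at 10 µM in the primary screen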;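 also: plate controls were DMSO with enzyme for no effect and no enzyme wells for full effect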
# hIAP inh = human IAP inhibitors, primary screen, biochemical, luminescence, uHTS. Intestinal-type alkaline phosphatase (Homo sapiens), P09923. purified IAP, CDP-Star luminescence, 30 min. inhibition, % at 10 µM. 0.12% of 330,000 active;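 active = inhibition reaching a set limit with compound at 10 µM in the primary screen, cut at about 35% in these data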;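 also: plate controls were DMSO wells with enzyme for no effect and no-enzyme buffer wells for full effect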
# Target sequence (P09923 whole entry, looked up): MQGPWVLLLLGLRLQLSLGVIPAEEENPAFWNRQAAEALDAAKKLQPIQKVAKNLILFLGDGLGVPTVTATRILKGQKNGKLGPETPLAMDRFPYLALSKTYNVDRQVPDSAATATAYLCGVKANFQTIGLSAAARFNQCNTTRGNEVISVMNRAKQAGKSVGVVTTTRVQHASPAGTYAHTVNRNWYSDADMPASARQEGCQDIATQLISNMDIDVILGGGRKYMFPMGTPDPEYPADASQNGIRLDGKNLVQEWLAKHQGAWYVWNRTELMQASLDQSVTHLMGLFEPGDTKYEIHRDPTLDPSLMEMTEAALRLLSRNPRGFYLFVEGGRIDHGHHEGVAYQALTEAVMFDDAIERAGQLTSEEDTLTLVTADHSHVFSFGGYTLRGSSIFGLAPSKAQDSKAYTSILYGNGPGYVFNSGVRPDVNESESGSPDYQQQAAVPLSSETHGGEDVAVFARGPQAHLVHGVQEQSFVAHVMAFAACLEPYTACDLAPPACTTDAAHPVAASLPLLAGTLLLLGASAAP
# bIAP inh = bovine intestinal alkaline phosphatase inhibitors, primary screen, selectivity assay for TNAP inhibitor project, biochemical, bovine IAP, CDP-star luminescence; alkaline phosphatase, intestinal [Bos taurus]; purified bovine IAP, 30 min; inhibition, % at 20 µM; 190,000 tested, under 10 active;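 active = over 50% inhibition of intestinal alkaline phosphatase at 20 µM in the single-dose screen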
#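 test system = bovine IAP enzyme | medium = DEA buffer 100 mM, pH 9.8, with MgCl2 1.0 mM, ZnCl2 0.02 mM | detection = luminescence | dosing = single compound dose of 20 µM, 2% DMSO final | incubation = 30 min reaction at room temperature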
# mIAP activ = activators of mouse IAP, primary screen, biochemical, luminescence, uHTS; intestinal alkaline phosphatase [Mus musculus]; muIAP, CDP-Star luminescence, 30 min; active compounds read high; 1 = vehicle-only enzyme signal, 0 = enzyme-free wells; activation factor at 10 µM; 0.24% of 330,000 active; AID 2805, 2010;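 active = activation factor of at least 2 at 20 µM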
#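 Assay system: mouse IAP enzyme; reagent: chemiluminescent substrate CDP-Star; dosing: test compounds delivered from DMSO solution; schedule: 30 min at room temperature; measured by: luminescence from enzymatic CDP-Star hydrolysis; controls: DMSO-only wells and no-enzyme negative control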
# bIAP act = bovine intestinal alkaline phosphatase activators, primary screen, biochemical, bovine IAP, CDP-star luminescence. alkaline phosphatase, intestinal [Bos taurus]. purified bovine IAP, 30 min; active compounds read high; fold of DMSO-control signal, blank-subtracted. activation factor at 20 µM. 0.17% of 200,000 active. AID 1016, 2008;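 active = activation factor of 2 or more at 20 µM, a signal rise over negative controls twice the positive control's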
# hIAP act = human IAP activators, primary screen, biochemical, luminescence, uHTS; activation factor at 10 µM; 0.16% of 330,000 active; AID 2524, 2010; Intestinal-type alkaline phosphatase (Homo sapiens), P09923; purified human IAP, CDP-Star luminescence, 30 min; active compounds read high; 1 = vehicle-only enzyme, 0 = enzyme-free background;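 active = activation factor of the enzyme at least 2-fold when tested at 20 µM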
# mIAP inh conf = inhibitors of mouse IAP, confirmation, biochemical, luminescence, single concentration. shares compounds with mIAP block. purified mouse IAP, CDP-Star luminescence, 30 min. inhibition, % at 10 µM. 4.7% of 11,000 active. AID 434971, 2010;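 active = inhibition of at least 40% at 10 µM in either of the two replicates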;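 also: plate controls were DMSO wells with enzyme for no effect and buffer wells lacking enzyme for full effect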
# * marks the source's active call; other numbers are inactive results; i = inactive; / = no result given.
SMILES,mIAP block,hIAP inh,bIAP inh,mIAP activ,bIAP act,hIAP act,mIAP inh conf
O=C(COC(=O)COc1ccccc1)Nc1ncc([N+](=O)[O-])s1,63*,-28,/,0.37,/,1.3,69*
COc1ccc(/C=N/N2C(=O)CSC2=S)cc1Br,22,-13,/,0.78,/,1.1,/
Oc1ccc(-c2csc(Nc3ccccn3)n2)cc1O,62*,-1,/,0.38,/,1,77*
O=C(Nc1ccccc1)Nc1cccc(Cl)c1,-176,-13,10,2.8*,0.9,1.1,-111
COc1ccc2c(c1)c1nnc(SCC(=O)N3CCCCC3C)nc1n2C (stereo unspecified),/,/,5,/,1,/,/
O=C(O)CCN1C(=O)/C(=C\c2ccc(-c3nc4ccccc4s3)o2)SC1=S,53*,-19,/,0.47,0.4,1.2,62*
Cc1cc(C(=O)OC(C)C(=O)N2CCc3ccccc32)ccc1[N+](=O)[O-] (stereo unspecified),4,-7,/,0.96,/,1.1,/
CCN1/C(=C/C=C/c2oc3ccc(-c4ccccc4)cc3[n+]2CC)Oc2ccc(-c3ccccc3)cc21,65*,-36,-56,0.35,1.6,1.4,50*
Cc1nc2ccccc2c(=O)n1/N=C/c1ccc(O)c(O)c1O,57*,1,/,0.43,/,0.99,81*
C/C(=N\NC(=O)CC#N)c1cc2ccc(O)cc2oc1=O,43*,-4,27,0.57,0.7,1,48*
Cc1ccc(C)c(C(=O)NC(C)c2ccc(-n3ccnc3)cc2)c1 (stereo unspecified),-13,13,/,1.1,/,0.87,/
C#CCOCCOCCOCCNc1nc(N2CCN(C(=O)CCCCCCCCCCNC(=O)[C@H]([C@@H](C)CC)n3cc(CCCCCN)nn3)CC2)nc(N2CCN(C(=O)CCCCCCCCCCNC(=O)[C@H]([C@@H](C)CC)n3cc(CCCCN=C(N)N)nn3)CC2)n1,i,-16,/,18*,/,1.2,i
Cc1c(CCOC(=O)CC23CC4CC(CC(C)(C4)C2)C3)sc[n+]1CC(=O)c1ccccc1,38,2,43,0.62,0.6,0.98,/
O=C(Nc1cccc(F)c1)NC1CC2CCCC(C1)N2C1CC1 (stereo unspecified),-38,6,-2,1.4,1,0.94,/
CCOC(=O)C(=NCC1CCCO1)NNc1ccccc1Cl (stereo unspecified),5,8,/,0.95,/,0.92,/
CCOc1ccc(-c2n[nH]c(C)c2Oc2ccccc2OC)c(O)c1,-12,4,-58,1.1,1.6,0.96,/
CCCCCCNC(=O)N[C@@H](C(=O)NCCC[C@H]1CN2C(=NC[C@@H]2Cc2ccccc2)N1CCc1cccc(OC)c1)C(C)C,-231,-11,/,3.3*,/,1.1,-211
O=C(CCn1nc(-c2ccc(Cl)cc2)ccc1=O)N1CCN(c2ccc(F)cc2)CC1,13,17,/,0.87,/,0.83,/
Cc1ccc(NC(=O)CCC(=O)NNC(=S)Nc2ccc(F)cc2)c(C)c1,0,-70,/,1,/,1.7,/
CN(c1cccc(NC(=O)CN(c2ccc(Cl)c(Cl)c2)S(=O)(=O)c2ccccc2)c1)S(C)(=O)=O,-53,7,-2,1.5,1,0.93,/
N#Cc1sc2nc(C3CC3)cc(-c3ccccc3)c2c1N,-14,-29,15,1.1,0.9,1.3,/
O=C(/C=C\c1ccco1)NC(=S)Nc1ccccc1O,59*,-12,/,0.41,/,1.1,72*
C=C(C)c1cccc(C(C)(C)NC(=O)Nc2ccc(C(N)=O)cc2)c1,-123,-15,-28,2.2*,1.3,1.1,-118
O=C1/C(=C\c2ccco2)SC(=S)N1c1ccccc1,64*,-5,-1,0.36,1,1.1,57*
CS(=O)(=O)N(CC(=O)Nc1ccc(Br)cc1)C1CCCCC1,-10,-11,/,1.1,/,1.1,/
SMILES,mIAP block,hIAP inh,bIAP inh,mIAP activ,bIAP act,hIAP act,mIAP inh conf
O=C(NCc1ccc2c(c1)OCO2)c1cc2c(s1)CSC2,45*,15,13,0.55,0.9,0.85,59*
COc1cc(N)c(Cl)cc1C(=O)OCC(=O)NC(=O)NCc1ccco1,-1,-10,/,1,/,1.1,/
CCOc1ccc(C(=O)N[C@H](C(=O)Nc2ccc(S(=O)(=O)Nc3nccs3)cc2)C(C)C)cc1,8,9,/,0.92,/,0.91,/
Cc1ccccc1C(=O)Nc1nnc(SCC(=O)NCc2ccco2)s1,5,25,/,0.95,/,0.75,/
NS(=O)(=O)c1cccc(NC(=O)CSc2nnc(-c3ccncc3)n2C2CC2)c1,50*,5,/,0.5,/,0.95,58*
Cc1ccc(N2C(=O)/C(=C/c3ccco3)SC2=S)cc1,49*,5,13,0.51,0.9,0.95,60*
C=C(C)c1cccc(C(C)(C)NC(=O)NC(c2ccccc2)c2ccc(OC)cc2)c1 (stereo unspecified),i,-82,5,12*,0.9,1.8,-359
NS(=O)(=O)c1ccc(-c2ccc(/C=N/NC(=O)c3ccc([N+](=O)[O-])cc3)o2)cc1,42*,-38,/,0.58,/,1.4,45*
N#Cc1c2c(c(NCc3ccco3)n3c1nc1ccccc13)CCC2,50*,-11,12,0.49,0.9,1.1,57*
CCCn1ncc(CN2CCC(C(=O)Nc3cccc(-c4cccc(F)c4)c3)CC2)c1C,-426,-4,/,5.3*,/,1,-428
COC(=O)/C(C#N)=C/c1ccc(-c2ccc(S(N)(=O)=O)cc2)o1,64*,7,/,0.36,/,0.93,79*
O=C(Nc1ccccc1)Nc1ccccc1Br,-52,-16,-2,1.5,1,1.2,/
C[C@H]1CN([C@@H](C)CO)C(=O)c2cc(NC(=O)c3ccncc3)ccc2O[C@H]1CN(C)Cc1ccc(C(=O)O)cc1,4,13,/,0.96,/,0.87,/
CCOC(=O)c1ccc(N2CCN(c3ccccc3F)CC2)c(NC(=O)Nc2cccc(OC)c2)c1,i,-72,-20,8.6*,1.2,1.7,-362
N#CC1=C2SCN(c3ccc(F)cc3)CN2C(=O)CC1c1cccc(F)c1 (stereo unspecified),60*,12,11,0.4,0.9,0.88,59*
O=C(CNS(=O)(=O)c1ccc([N+](=O)[O-])cc1)N/N=C/c1ccc(O)cc1O,40*,-85,/,0.6,/,1.9,42*
O=C(CCCN1C(=O)/C(=C/c2ccco2)SC1=S)Nc1ccccc1C(=O)O,69*,7,/,0.31,/,0.93,62*
Cc1cc(C)c(S(=O)(=O)Nc2ccc(O)c(Sc3ncn[nH]3)c2)cc1C,79*,-3,/,0.21,/,1,86*
O=C(c1ccccc1)N1N=C(c2ccccc2O)CC1c1ccccc1 (stereo unspecified),-3,-20,/,1,/,1.2,/
